Measured values: PMC6178240 (Molecular Therapy. Nucleic Acids, 2018)
Read-outs that look alike come from different tables or passages of the source.

Legend:
[1] = tested on: orthotopic U87MG-Luc glioblastoma; assay: In vivo anti-tumor effects; parameters: species or system nude mice; details: 12 times over a 24-hr interval, after 12 days; for tumor growth (luminescence intensity) versus saline: 1 nmol/20 g i.v., n = 5 per group
Procedure, shortened: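 U87MG-Luc cells (3 × 10⁵ in 3 μL ice-cold PBS) were implanted stereotaxically into BALB/c nude mice (2 mm right of bregma, 3 mm deep). Dosing began once IVIS detected tumours. Twenty mice were randomised into 4 groups (2 male, 3 female each). Groups were saline, scrambled 1 nmol/20 g, or test 0.5 or 1 nmol/20 g, i.v. 12 times at 24-hr intervals. IVIS luminescence was read on days 0, 7 and 12, then excised brains were imaged.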

[2] = tested on: orthotopic U87MG-Luc glioblastoma; assay: Survival monitoring assay; assay type: in vivo, nude mice; details: 3 nmol/20 g mixed with Gelofusine (4 mg/20 g) i.v. at 48-hr interval; for median survival time: n = 5
Procedure, shortened: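 Fifteen orthotopic U87MG-Luc nude mice were randomised into 3 groups (2 male, 3 female each). Each received saline, scrambled conjugate or test conjugate (3 nmol/20 g) i.v. every 48 hr, all mixed with Gelofusine (4 mg/20 g). Body weight was recorded daily and IVIS luminescence on days 0, 7 and 28. Mice were sacrificed at 40% loss of primary body weight.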

[3] = tested on: PIK3CB protein; assay: PIK3CB protein level by western blot in U87MG cells; assay type: cell-based, human; details: 72-hr treatment, normalized with GAPDH
[4] = tested on: orthotopic U87MG-Luc glioblastoma; assay: In vivo distribution assay; parameters: species or system nude mice
Procedure, shortened: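 Orthotopic U87MG-Luc nude mice received a single i.v. dose (1 nmol/20 g) of Cy5-labelled conjugate, conjugate plus Gelofusine (4 mg/20 g), unconjugated Cy5-siRNA, or monovalent comparator. Whole-body IVIS Cy5 imaging (ex 640 nm, em 680 nm) was done at 12, 24, 36 and 48 hr. At 24 hr some mice were sacrificed and their tumours and major organs imaged ex vivo.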

[5] = tested on: orthotopic U87MG-Luc glioblastoma; assay: Immunofluorescence analysis of frozen brain sections; assay type: in vivo, nude mice; details: 1 nmol/20 g i.v., confocal
Procedure, shortened: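 Orthotopic U87MG-Luc nude mice received a single i.v. dose of Cy5-labelled siRNA (1 nmol/20 g). Brains taken from the imaging study were frozen at –80°C and sectioned. Sections were stained for CD31 (vessels) and with DAPI, then imaged by confocal microscopy (Cy5 ex 640 nm, em 680 nm). Normal brain served as comparison.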

[6] = tested on: U87MG cells; assay: Cellular uptake by flow cytometry; assay type: cell-based, human
Procedure, shortened: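 U87MG cells were exposed to Cy5-labelled conjugate at 100, 200, 400 or 600 nM, or Cy5-labelled comparators at 600 nM, in Opti-MEM for 12 hr at 37°C. Cells were trypsinised, washed twice in PBS, resuspended, and Cy5 was read by flow cytometry. Receptor blocking used pre-treatment with excess unconjugated biRGD peptide.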

[7] = tested on: HeLa cells; assay: Cellular uptake by flow cytometry; assay type: cell-based; details: HeLa (αvβ3-negative), 600 nM, Opti-MEM, 12 h, 37°C, Cy5 flow cytometry
[8] = tested on: U87MG cells; assay: Confocal fluorescence microscopy of intracellular distribution; assay type: cell-based, human; details: for intracellular distribution (Cy5, confocal): Opti-MEM
Procedure, shortened: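 U87MG cells were exposed to Cy5-labelled molecules at 600 nM in Opti-MEM for 12 hr at 37°C, with or without prior blocking using excess biRGD peptide. Cells were PBS-washed, fixed in 4% paraformaldehyde for 15 min at room temperature, stained with anti-TGN46 and an Alexa Fluor 488 secondary, then imaged by confocal microscopy.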

[9] = tested on: orthotopic U87MG-Luc glioblastoma; assay: ki67 staining and TUNEL assay of tumor sections; assay type: in vivo, nude mice
Procedure, shortened: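 Tumours from the anti-tumour study were used (saline, scrambled 1 nmol/20 g, or test 0.5 or 1 nmol/20 g, i.v. 12 times at 24-hr intervals). They were fixed in 4% paraformaldehyde, paraffin-embedded and cut into 5-μm sections. Sections were stained by Ki67 immunohistochemistry and TUNEL kit. Results were expressed as Ki67-positive/total cells and apoptotic index (TUNEL-positive/total cells).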

[10] = tested on: kidneys; assay: Histopathological evaluation of kidneys; assay type: in vivo, nude mice; details: 1 nmol/20 g i.v., 12 times over a 24-hr interval, H&E
Procedure, shortened: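 Kidneys from orthotopic U87MG-Luc nude mice dosed i.v. 12 times at 24-hr intervals were used. Tissues were fixed at once in 4% paraformaldehyde, paraffin-embedded, cut into 5-μm sections and stained with H&E for histology.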

[11] = Hepatotoxicity, serum ALT; parameters: species or system nude mice; details: serum from in vivo anti-tumor assay
Procedure, shortened: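 Serum came from orthotopic U87MG-Luc nude mice in the anti-tumour study. Dosing was saline, scrambled conjugate 1 nmol/20 g, or test conjugate 0.5 or 1 nmol/20 g, given i.v. 12 times at 24-hr intervals. Serum was collected after sacrifice on day 12. ALT was measured on an automated chemistry analyser following the manufacturer's instructions.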

[12] = Immunogenicity evaluation, serum cytokines by ELISA; assay type: in vivo, BALB/c mice; details: 5nmol/20 g single injection, serum at 6hr
Procedure, shortened: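 Immunocompetent BALB/c mice (4–6 weeks, ~20 g) got a single injection of saline or test conjugate (5 nmol/20 g), alone or mixed with Gelofusine (4 mg/20 g). Serum was collected at 6 hr, and IL-6, IFN-β and TNF-α were measured by ELISA kit.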

[13] = tested on: U87MG cells; assay: Cell apoptosis analysis, Annexin V-FITC/PI flow cytometry; assay type: cell-based, human; details: 72 hr post-treatment
Procedure, shortened: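 U87MG cells attached 24 hr, then exposed to the test conjugate (100, 200, 400 or 600 nM) or scrambled conjugate (600 nM) in serum-free Opti-MEM for 24 hr; untreated control. 10% serum was then added and cells held 72 hr. Apoptosis was measured by Annexin V-FITC/PI staining per kit and read on a flow cytometer as apoptosis rate.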

[14] = tested on: PIK3CB mRNA; assay: PIK3CB mRNA level by qRT-PCR in U87MG cells; assay type: cell-based, human; details: no transfection agent, 48 hr, normalized with GAPDH
[15] = tested on: PIK3CB mRNA; assay: In vivo silencing, PIK3CB mRNA in tumor by qRT-PCR; parameters: species or system human; details: versus saline and biRGD-siNC
[16] = tested on: PIK3CB protein; assay type: in vivo, human
[17] = Serum stability assay; assay type: in vitro ADME; details: 5 μL 20 μM mixed with 5 μL mouse serum, 37°C, 1.2% agarose gel
[18] = tested on: U87MG cells; assay: Transwell migration assay; assay type: cell-based, human; details: 100-600 nM, 48-hr treatment, Matrigel-coated 8-μm inserts, migration 24 hr
Procedure, shortened: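 U87MG cells were exposed to test conjugate (100–600 nM) or scrambled conjugate (600 nM) in serum-free Opti-MEM for 24 hr, then held 48 hr with 10% serum. Cells (5 × 10⁴ in serum-free DMEM) were placed on Matrigel-coated (2 mg/mL) 8-μm inserts, with 10% FBS DMEM below, and allowed to migrate 24 hr. Crystal-violet-stained cells were counted in five random fields.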

[19] = 0.5 nmol/20 g i.v. x12, versus saline and biRGD-siNC
[20] = 1 nmol/20 g i.v. x12, versus saline and biRGD-siNC

## [cyclo(Arg-Gly-Asp-D-Phe-Lys)-Ahx]2-Glu-PEG-MAL (bicyclic or more) [biRGD-siNC, reference compound]
[1]
  tumor growth (luminescence intensity) versus saline: no significant difference
[2]
  course of body weight: rapid decrease in body weight
  median survival time: 23 days
[3]; 600 nM
  PIK3CB protein level, remaining amount: almost no effect

## [cyclo(Arg-Gly-Asp-D-Phe-Lys)-Ahx]2-Glu-PEG-MAL (bicyclic or more) [biRGD-siNC-Cy5]
[4]; 1 nmol/20 g i.v. single dose, IVIS
  time of peak Cy5 fluorescence intensity of orthotopic GBM: 24 h
[4]; 1 nmol/20 g i.v. single dose, IVIS at 12, 24, and 36 hr
  Cy5 fluorescence within the tumor and kidneys: high red Cy5 fluorescent expressions
[4]; 1 nmol/20 g i.v., organs excised at 24 hr
  presence in other main organs (heart, spleen, and lung), ex vivo: not found
[4]; 1 nmol/20 g i.v., organs excised at 24 hr, ex vivo Cy5 imaging
  ex vivo targeting of GBM-bearing brain tissue: specifically target the GBM-bearing brain tissue
[5]; CD31 staining
  Cy5 signal in sections of GBM-bearing brain tissues: significantly higher
[5]
  Cy5 signal in sections of normal brain tissues: little
[6]; U87MG pre-treated with 1 μM unconjugated biRGD peptide, 37°C, 1 hr
  uptake after blocking integrin αvβ3 receptors: inhibited
[6]; U87MG, 600 nM, 12 hr, Cy5 flow cytometry
  uptake relative to cRGD-siNC-Cy5: approximately twice
[6]; U87MG, 100 to 600 nM, Opti-MEM, 12 hr, 37°C, Cy5 flow cytometry
  cellular uptake: enhanced cellular uptake that increased progressively
[6]; U87MG, tested range 100 to 600 nM
  saturation of uptake: No evidence of saturation of uptake
[7]
  cellular uptake: no uptake
[8]; U87MG blocked with biRGD (1 μM)
  intracellular distribution after pre-treating with excess biRGD peptide: inhibited
[8]; U87MG, 600 nM
  intracellular distribution (Cy5, confocal): substantial uptake and wide distribution in the cell
[8]; U87MG, 600 nM, anti-TGN46/Alexa Fluor 488
  subcellular localization versus trans-Golgi marker TGN46: substantial overlap with TGN46 protein

## [cyclo(Arg-Gly-Asp-D-Phe-Lys)-Ahx]2-Glu-PEG-MAL (bicyclic or more) [biRGD-siPIK3CB]
[9]; [19]
  apoptotic tumor cells (TUNEL): obviously higher number
  proliferative cells in tumors (ki67): obviously decreased
[9]; [20]
  apoptotic tumor cells (TUNEL): obviously higher number
  proliferative cells in tumors (ki67): obviously decreased
[9]; TUNEL
  number of apoptotic tumor cells, 1 nmol/20 g group relative to 0.5 nmol/20 g group: about twice
[1]; 0.5 nmol/20 g i.v.
  tumor growth (luminescence intensity) versus saline and biRGD-siNC: no significance
[1]
  tumor growth (luminescence intensity) versus saline: significant tumor growth inhibition
[10]
  pathological sections of kidneys versus saline: mild pathological changes in kidneys
[2]
  course of body weight: steady
  median survival time: 26 days
[11]; mixed with Gelofusine
  ALT level in the serum versus saline: no statistically meaningful difference
[11]; Aeroset Chemistry Analyzer
  ALT level in the serum versus saline: no statistically meaningful difference
[12]
  IFN-β level of the serum versus saline: no significant difference
  IL-6 level of the serum versus saline: no significant difference
  TNF-α level of the serum versus saline: no significant difference
[13]; 400 nM
  apoptosis rate: 15.14%
[13]; 600 nM
  apoptosis rate: 20.76%
[3]; 400 nM
  PIK3CB protein level, remaining amount: about 70%
[3]; 600 nM
  PIK3CB protein level, remaining amount: about 60%
[14]; 400 nM
  PIK3CB mRNA level, remaining amount: about 60%
[14]; 600 nM
  PIK3CB mRNA level, remaining amount: ~50%
[15]; 0.5 nmol/20 g i.v. x12, qRT-PCR
  PIK3CB mRNA expression in tumor: obviously low expression
[15]; 1 nmol/20 g i.v. x12, qRT-PCR
  PIK3CB mRNA expression in tumor: obviously low expression
[16]; 0.5 nmol/20 g i.v. x12
  PIK3CB protein level in tumor (immunohistochemistry): remarkably low
[16]; 1 nmol/20 g i.v. x12
  PIK3CB protein level in tumor (immunohistochemistry): remarkably low
  PIK3CB protein level in tumor (western blot): significantly decreased
[17]; 96 hr
  degradation in mouse serum at 96 hr: low degradation
[18]
  U87MG cell invasion (transwell migration): significantly inhibit

## cyclo(Arg-Gly-Asp-D-Phe-Lys) (head to tail) [cRGD-siNC-Cy5, reference compound]
[8]; U87MG, 600 nM
  intracellular distribution (Cy5, confocal): substantial uptake and wide distribution in the cell

## siPIK3CB: sense 5′-AC(mC)(mU)G(mU)GGAUACUCAU(mU)A(mA)dTdT-3′, antisense 5′-U(mU)AA(mU)GAGUAUCCA(mC)AG(mG)(mU)dTdT-3′
[17]; 0-96 hr
  incubation time in mouse serum after which degraded: 48 h
